# Measured values: paper PMC8025739 (Journal of medicinal chemistry, 2019)
# Experiments:
# [1] = Metabolic stability in swine intestinal; type: in vitro ADME; conditions: swine intestinal (jejunum) homogenate, 20 μm, 37 °C, 1 h (Figure 1B)
# [2] = In vitro plasma stability, human plasma; type: in vitro ADME; conditions: prodrug 20 μm, 37 °C
# [3] = In vitro plasma stability, swine plasma; type: in vitro ADME; conditions: prodrug 20 μm, 37 °C
# [4] = test system: P493B lymphoma cells; experiment: Human tumor cell-to-plasma partitioning, P493B cells in human plasma; type: cell-based; conditions: human plasma with P493B cells, 0.25-2 h (Figure 3A)
# Outline: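 P493B lymphoma cells were grown in RPMI 1640 with L-glutamine, 10% FBS and 1% antibiotic/antimycotic at 37 °C and 5% CO2. Pelleted cells were resuspended in human plasma at 10 million cells/mL and preincubated 5 min at 37 °C. Test compound was incubated at 37 °C for 1 h, or for 0.25, 0.5, 1 and 2 h. Plasma and washed pellets were analysed for intact prodrug and DON by LC–MS/MS, with DON dabsyl-derivatised.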
# [5] = Pharmacokinetics in EL4 tumor-bearing CES1-/- mice; type: in vivo, C57BL/6 CES1−/− mice
# Outline: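 EL4 cells (1 × 10^6 in PBS) were implanted SC in the flank of male and female C57BL/6 CES1−/− mice (6–8 weeks). At about 400 mm3 tumour volume, a single 3.2 mg/kg SC dose was given in ethanol/Tween 80/saline (5:10:85). Plasma, jejunum and tumour were sampled at set times, n = 3 per time point. Analysis was LC–MS/MS with noncompartmental parameters, mean ± SEM.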
# [6] = In vitro plasma stability, mouse plasma; type: in vitro ADME; conditions: prodrug 20 μm, 37 °C
# [7] = Negative control incubation without enzymes; type: physicochemical; conditions: no enzyme, pH 6 buffer, 37 °C, 3 h
# [8] = Metabolic stability in swine liver homogenate; type: in vitro ADME; conditions: 20 μm, 37 °C, 1 h (Figure 1A)
% remaining at 1 h in swine intestinal homogenate [1],SMILES,Plasma Stability (%Remaining at 1 h) Human [2],Plasma Stability (%Remaining at 1 h) Swine [3],other results
instability,"CC(=O)NCCCC[C@H](NC(=O)[C@@H]1Cc2ccccc2CN1)C(=O)N[C@@H](CCC(=O)C=[N+]=[N-])C(=O)OC(C)C [Compound 12, Isopropyl 2-(6-Acetamido-2-(1,2,3,4-tetrahydroisoquinoline-3-carboxamido)hexanamido)-6-diazo-5-oxohexanoate]",,,
instability,"CC(=O)NCCCC[C@H](NC(=O)OCC1c2ccccc2-c2ccccc21)C(=O)N[C@@H](CCC(=O)C=[N+]=[N-])C(=O)OC(C)C [Compound 3, Isopropyl 2-(2-((((9H-Fluoren-9-yl)methoxy)carbonyl)-amino)-6-acetamidohexanamido)-6-diazo-5-oxohexanoate]",,,

# Second part, the compound before the results:
SMILES,% remaining at 1 h in swine intestinal homogenate [1],Plasma Stability (%Remaining at 1 h) Human [2],Plasma Stability (%Remaining at 1 h) Swine [3],other results
"CC(=O)NCCCC[C@H](NC(=O)[C@@H](N)Cc1c[nH]c2ccccc12)C(=O)N[C@@H](CCC(=O)C=[N+]=[N-])C(=O)OC(C)C [Compound 9, Isopropyl 2-(6-Acetamido-2-(2-amino-3-(1H-indol-3-yl)-propanamido)hexanamido)-6-diazo-5-oxohexanoate]",instability,unstable,unstable,
"CCCCCCCCCCCCCCCC(=O)N[C@@H](CCCCNC(C)=O)C(=O)N[C@@H](CCC(=O)C=[N+]=[N-])C(=O)OC(C)C [Compound 4, Isopropyl 2-(6-Acetamido-2-palmitamidohexanamido)-6-diazo-5-oxohexanoate]",unstable,,,
"CC(=O)NCCCC[C@H](NC(=O)C12CC3CC(CC(C3)C1)C2)C(=O)N[C@@H](CCC(=O)C=[N+]=[N-])C(=O)OC(C)C [Compound 6, isopropyl 2-(6-acetamido-2-(adamantane-1-carboxamido)hexanamido)-6-diazo-5-oxohexanoate]",,complete stability,complete stability,"stability of intact prodrug in human plasma, time course [4]: stable over the 2 h incubation period; intact prodrug measured in tumor ([5]; EL4 tumor, SC 3.2 mg/kg): minimal; DON AUC in tumor after dosing of 6 ([5]; EL4 tumor, SC 3.2 mg/kg (1 mg/kg DON equivalent), AUC0–t): 5.1 nmol·h/g; DON AUC in jejunum (GI tissues) after dosing of 6 ([5]; jejunum, SC 3.2 mg/kg (1 mg/kg DON equivalent), AUC0–t): 0.45 nmol·h/g; intact prodrug levels in jejunum ([5]; jejunum, SC 3.2 mg/kg, below the limit of quantification): < 0.001 nmol/mL; Plasma Stability (%Remaining at 1 h) Mouse [6]: instability; chemical stability in negative control without enzymes [7]: chemically stable; % remaining at 1 h in swine liver homogenate [8]: 100%"
"CC(=O)NCCCC[C@H](NC(=O)[C@H](Cc1c[nH]c2ccccc12)NC(=O)C(C)(C)C)C(=O)N[C@@H](CCC(=O)C=[N+]=[N-])C(=O)OC(C)C [Compound 11, Isopropyl 2-(2-(3-(1H-Indol-3-yl)-2-pivalamidopropanamido)-6-acetamidohexanamido)-6-diazo-5-oxohexanoate]",instability,,,
